The species named for test [1] is Rattus norvegicus. Briefly: Inhibition of rat intestinal alpha-glucosidase activity at 50 ug. In a few lines: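 Rat intestinal α-glucosidase assayed in vitro. Compound added as 50 µg from a 5 mg/mL DMSO stock. Percent inhibition run in triplicate and given as mean SD.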
Test [2] has as its system Rattus norvegicus. Briefly: Antihyperglycemic activity in Wistar rat assessed as reduction in postprandial blood glucose rise at 100 mg/kg, po by carbohydrate tolerance test. Format: functional, organism-based. Set-up: dose 100 mg/kg. The method, boiled down:
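Rats housed at 22 °C under a 12 h light-dark cycle, six per group, then fasted overnight. Basal plasma glucose was measured by glucose oxidase on retro-orbital EDTA blood. Compounds were suspended in normal saline and given orally at 100 mg/kg; controls received saline only. Delta-glycemia was read at 30–120 min, shown as mean SD and compared by ANOVA with Bonferroni.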

A short description of test [3]: Inhibition of rat intestinal alpha-glucosidase activity.

The text below walks through data of ChEMBL document CHEMBL1157494, “Reduction in post-prandial hyperglycemic excursion through alpha-glucosidase inhibition by beta-acetamido carbonyl compounds” (Bioorg Med Chem Lett, 2008).

For orientation: inhibition means how much of the control response was suppressed. A lower inhibition goes with a response near the control. The IC50 is the concentration needed to halve the response being measured. High values mean weaker potency, low ones greater potency.

The source made the active and inactive calls. The rule behind the calls is not given here.

Turning to `CC(=O)NC(CC(=O)c1ccc(F)cc1)c1ccc(F)cc1` (centres undefined), in test [1], the inhibition amounted to 55.1%. Regarding `CC(=O)NC(CC(=O)c1ccc(Br)cc1)c1ccc(C)cc1` (centres undefined), in test [2], the outcome was Active. This compound also gave an IC50 in test [3] of 5.53 µM. For the same compound, the inhibition in test [1] was determined as 95.1%.

As to `CC(=O)NC(CC(=O)c1ccc([N+](=O)[O-])cc1)c1ccc([N+](=O)[O-])cc1` (centres undefined), the inhibition in test [1] was found to be 52.7%. Consider `C[C@H]1O[C@H](O[C@H]2[C@H](O)[C@@H](O)[C@@H](O[C@H]3[C@H](O)[C@@H](O)[C@H](O)O[C@@H]3CO)O[C@@H]2CO)[C@H](O)[C@@H](O)[C@@H]1N[C@H]1C=C(CO)[C@@H](O)[C@H](O)[C@H]1O`, for which the result in test [2] was Active. Consider `CC(=O)NC(CC(=O)c1ccc(F)cc1)c1ccc(O)cc1` (centres undefined), for which, in test [3], 72.8 µM corresponded to half-maximal inhibition (IC50). Besides, the inhibition in test [1] is 60.1%. With `CC(=O)NC(CC(=O)c1ccccc1)c1ccc([N+](=O)[O-])cc1` (centres undefined), in test [3], the IC50 is 25.6 µM. The compound also had an inhibition in test [1] of 72.2%. As for `CC(=O)NC(CC(=O)c1ccc([N+](=O)[O-])cc1)c1ccc(C)cc1` (centres undefined), the result in test [2] was Active. The compound further came in with an IC50 in test [3] of 9.07 µM. This compound also came in with an inhibition in test [1] of 85%.

For the compound `CC(=O)NC(CC(=O)c1ccc(Br)cc1)c1ccc(F)cc1` (centres undefined), the inhibition in test [1] came out at 2.7%.
